Active and inactive are the calls of the source.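 Rule for the calls: active = phage lysis blocked by at least 50% at any tested concentration; inactive = the rest.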
Legend:
[1] = system: E. coli UTI89 K1F phage lysis inhibition, OD600; test: inhibition of K1F phage lysis of E. coli UTI89, confirmation, capsule biogenesis inhibitor project, set 5 (AID 588321)
Summary of the method: (§1)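 test system = Uropathogenic E. coli UTI89 (K1 capsule) and kpsM mutant cultures | amount = cultures at 1:100 dilution | medium = LB broth | reagent = K1F phage infection | timing = 1.25 h compound pre-incubation before phage, 3 h post-infection, 37 °C with shaking | signal = OD600 absorbance | measure = lysis from OD600 3 h after phage | benchmarks = phage-resistant kpsM mutant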

[2] = as above; details: E. coli UTI89 K1F phage lysis inhibition, OD600; for CC50: measured here: cytotoxicity; for inhibition of phage lysis: at 100 µM (top of the series)
Summary of the method: as §1

IC50 [1] [µM] | SMILES | CC50 [2] [µM] | inhibition of phage lysis [2]
1.03 | O=C(Nc1ccncc1)c1ccc2ncsc2c1 |  | 
45.6 | CCOc1ccc(-c2cc(NC(=O)c3cccc(Cl)c3)c(C(=O)O)s2)cc1 | 83.9 | 
 | Cc1c(C(=O)Nc2cc(-c3ccccc3)sc2C(=O)O)oc2ccccc12 | 48.7 | 5.2% (inactive)
 | O=C(Nc1cc(-c2ccccc2)sc1C(=O)O)c1cc2ccccc2o1 |  | 10.4% (inactive)
42.7 | O=C(Nc1cc(-c2ccccc2)sc1C(=O)O)c1ccc2c(c1)OCCO2 | 82.1 | 
 | O=C(O)c1sc(-c2ccccc2)cc1NC(=O)C1CCCCC1 |  | 16.1% (inactive)
 | O=C(Nc1cc(-c2ccccc2)sc1C(=O)O)c1cccc(F)c1 | 76.9 | 18.7% (inactive)
 | COC(=O)c1sc(-c2ccccc2)cc1NC(=O)c1c(F)cccc1F | 10.4 | 29.8% (inactive)
82.7 | O=C(Nc1cc(-c2ccccc2)sc1C(=O)O)c1cccs1 | 89.3 | 
 | O=C(Nc1cc(-c2ccccc2)sc1C(=O)O)c1ccc(Cl)s1 | 71.5 | 10.1% (inactive)
56 | CCOc1ccc(-c2cc(NC(=O)c3ccc(OC)c(OC)c3)c(C(=O)O)s2)cc1 | 82.8 | 
58.4 | O=C(Nc1cc(-c2ccccc2)sc1C(=O)O)c1ccc(Br)o1 | 104 | 
 | O=C(O)c1sc(-c2ccccc2)cc1NC(=O)C1CCCC1 |  | 15.2% (inactive)
 | Cc1ccc(C(=O)Nc2cc(-c3ccccc3)sc2C(=O)O)s1 | 63.6 | 
 | Cc1onc(-c2ccccc2)c1C(=O)Nc1cc(-c2ccccc2)sc1C(=O)O | 52.6 | 3.71% (inactive)
 | CCOc1ccc(-c2cc(NC(=O)c3c(F)cccc3F)c(C(=O)OC)s2)cc1 | > 300 | 14.9% (inactive)
83.5 | O=C(Nc1cc(-c2ccccc2)sc1C(=O)O)c1cccc(Cl)c1 | 52.6 | 
 | O=C(Nc1cc(-c2ccccc2)sc1C(=O)O)c1cc(Cl)c2c(c1)OCCO2 |  | 6% (inactive)

Source: PubChem BioAssay AID588321 (Southern Research Specialized Biocontainment Screening …, 2011)
